Reference: PubChem BioAssay AID651576 (The Scripps Research Institute Molecular Screening Center, 2012)
Several values for one entry are separate records, joined by “and”; a condition that tells them apart may be missing. Equal values may be shown once. Activity calls are given as the source filed them.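 The calls were made as follows: active = inhibition of at least 50%, averaged over three replicate wells; inactive = inhibition below 50%.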

System: HCV core protein (core106) dimerization, Hepatitis C virus
Experiment: disruption of HCV core self-association – biochemical, AlphaScreen luminescence, single dose 15 µM, powder samples, late-stage follow-up (AID 651576)
Conditions: AlphaScreen GST/Flag-core106 dimerization, at 15 µM, stronger effect = higher value
Procedure, shortened: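 Assay system – HCV core106 dimerization between GST-tagged and Flag-tagged core106 proteins · Quantity – 150 nM of each tagged core106 protein · Repeats – three replicate wells per compound, averaged · Detection – AlphaScreen luminescence · Read-out – percent inhibition of AlphaScreen signal versus uninhibited protein-only wells · Incubation – protein preincubation 1 h at room temperature, 1 h per bead step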

Structure (SMILES)	inhibition
Cc1nc2nc(SCC(=O)NCCN3CCOCC3)nn2c(C)c1Cc1ccncc1	-11% (inactive)
Cc1ccc(Cc2c(C)nc3nc(SCC(=O)NCCN4CCCN(S(C)(=O)=O)CC4)nn3c2C)cc1	53%
Cc1ccc(Cc2c(CCc3ccccc3)nc3nc(SCC(=O)NCCN4CCOCC4)nn3c2C)cc1	44% (inactive)
Cc1ccc(Cc2c(C)nc3nc(SCC(=O)NCCN4CCN(CCc5ccccc5)CC4)nn3c2C)cc1	65%
Cc1ccc(Cc2c(C)nc3nc(SCC(=O)NCC4CCCCN4C(=O)CSc4nc5nc(C)c(Cc6ccc(C)cc6)c(C)n5n4)nn3c2C)cc1 (stereo not drawn)	93%
Cc1ccc(Cc2c(C)nc3nc(SCC(=O)NCCN4CCCN(C(=O)c5ccc(F)cc5)CC4)nn3c2C)cc1	< 50% (inactive)
Cc1ccc(Cc2c(C)nc3nc(SCC(=O)NCCN4CCCN(S(=O)(=O)c5ccc(C)cc5)CC4)nn3c2C)cc1	79%
Cc1ccc(Cc2c(C)nc3nc(SCC(=O)NCc4ccc(CNC(=O)CSc5nc6nc(C)c(Cc7ccc(C)cc7)c(C)n6n5)cc4)nn3c2C)cc1	89%
Cc1ccc(Cc2c(C)nc3nc(SCC(=O)NCCN4CCNCC4)nn3c2C)cc1	51%
Cc1ccc(Cc2c(C)nc3nc(SCC(=O)NCCC4CCOCC4)nn3c2C)cc1	< 50% (inactive)
Cc1ccc(Cc2c(C)nc3nc(SCC(=O)N4CCN(C(=O)CSc5nc6nc(C)c(Cc7ccc(C)cc7)c(C)n6n5)CC4)nn3c2C)cc1	87%
Cc1nc2nc(SCC(=O)NCCCNC(=O)CSc3nc4nc(C)c(Cc5ccncc5)c(C)n4n3)nn2c(C)c1Cc1ccncc1	< 50% (inactive)
Cc1ccc(Cc2c(C)nc3nc(SCC(=O)NCCN4CCN(S(=O)(=O)c5ccc(C)cc5)CC4)nn3c2C)cc1	< 50% (inactive)
Cc1ccc(Cc2c(C)nc3nc(SCC(=O)NC4CCCCCCC4)nn3c2C)cc1	59%
Cc1nc2nc(SCC(=O)NCCN3CCOCC3)nn2c(C)c1Cc1ccc(Br)cc1	< 50% (inactive)
Cc1ccc(Cc2c(C)nc3nc(SCC(=O)NCCN4CCN(Cc5ccc(F)cc5)CC4)nn3c2C)cc1	66%
Cc1ccc(Cc2c(C)nc3nc(SCC(=O)N4CCOCC4)nn3c2C)cc1	13% (inactive)
Cc1ccc(Cc2c(C)nc3nc(SCC(=O)N4CCN(Cc5ccc(Br)cc5)CC4)nn3c2C)cc1	43% (inactive)
Cc1ccc(Cc2c(C)nc3nc(SCC(=O)NCCN4CCCN(S(=O)(=O)c5ccccc5)CC4)nn3c2C)cc1	83%
Cc1ccc(Cc2c(C)nc3nc(SCC(=O)N4CCN(Cc5ccc(F)cc5)CC4)nn3c2C)cc1	10% (inactive)
Cc1ccc(Cc2c(C)nc3nc(SCC(=O)N4CCCCC4)nn3c2C)cc1	41% (inactive)
Cc1ccc(Cc2c(C)nc3nc(SCC(=O)NCCN4CCCC4)nn3c2C)cc1	< 50% (inactive)
Cc1ccc(Cc2c(C)nc3nc(SCC(=O)NCCN4CCN(Cc5ccccc5)CC4)nn3c2C)cc1	66%
CCCN1CCN(CCNC(=O)CSc2nc3nc(C)c(Cc4ccc(C)cc4)c(C)n3n2)CC1	< 50% (inactive)
CCN(CC)C(=O)CSc1nc2nc(C)c(Cc3ccc(C)cc3)c(C)n2n1	11% (inactive)
Cc1ccc(Cc2c(C)nc3nc(SCC(=O)NCCCCCNC(=O)CSc4nc5nc(C)c(Cc6ccc(C)cc6)c(C)n5n4)nn3c2C)cc1	78%

Structure (SMILES)	inhibition
Cc1ccc(Cc2c(C)nc3nc(SCC(=O)N4CCNCC4)nn3c2C)cc1	42% (inactive)
Cc1ccc(Cc2c(C)nc3nc(SCC(=O)NCCN4CCN(C(=O)c5ccc(F)cc5)CC4)nn3c2C)cc1	< 50% (inactive)
Cc1ccc(Cc2c(C)nc3nc(SCC(=O)NCCN4CCCN(C(=O)OC(C)(C)C)CC4)nn3c2C)cc1	< 50% (inactive)
Cc1nc2nc(SCC(=O)N3CCN(C(=O)CSc4nc5nc(C)c(Cc6ccc(Br)cc6)c(C)n5n4)CC3)nn2c(C)c1Cc1ccc(Br)cc1	25% (inactive)
Cc1ccc(Cc2c(C)nc3nc(SCC(=O)NCCN4CCCCC4)nn3c2C)cc1	56%
Cc1ccc(Cc2c(C)nc3nc(SCC(=O)NCCN4CCN(Cc5ccc(Cl)cc5)CC4)nn3c2C)cc1	87%
C=CCN1CCN(CCNC(=O)CSc2nc3nc(C)c(Cc4ccc(C)cc4)c(C)n3n2)CC1	< 50% (inactive)
Cc1ccc(Cc2c(C)nc3nc(SCC(=O)NCCN4CCCNCC4)nn3c2C)cc1	< 50% (inactive)
Cc1ccc(Cc2c(C)nc3nc(SCC(=O)NCCN4CCN(C(=O)C(C)C)CC4)nn3c2C)cc1	< 50% (inactive)
Cc1ccc(Cc2c(C)nc3nc(SCC(=O)N4CCCN(C(=O)CSc5nc6nc(C)c(Cc7ccc(C)cc7)c(C)n6n5)CC4)nn3c2C)cc1	90%
Cc1cccc(Cc2c(C)nc3nc(SCC(=O)NCC(C)NC(=O)CSc4nc5nc(C)c(Cc6cccc(C)c6)c(C)n5n4)nn3c2C)c1 (stereo not drawn)	67%
Cc1ccc(Cc2c(C)nc3nc(SCC(=O)NCCCCCCNC(=O)CSc4nc5nc(C)c(Cc6ccc(C)cc6)c(C)n5n4)nn3c2C)cc1	88%
Cc1ccc(Cc2c(C)nc3nc(SCC(=O)NCC[N+]4(Cc5ccc(F)cc5)CCN(Cc5ccc(F)cc5)CC4)nn3c2C)cc1	< 50% (inactive)
Cc1cccc(Cc2c(C)nc3nc(SCC(=O)N4CCCCCC4)nn3c2C)c1	71%
Cc1cccc(Cc2c(C)nc3nc(SCC(=O)NC4CCN(C(=O)CSc5nc6nc(C)c(Cc7cccc(C)c7)c(C)n6n5)C4)nn3c2C)c1 (stereo not drawn)	80%
CCN(CC)CCCNC(=O)CSc1nc2nc(C)c(Cc3ccc(C)cc3)c(C)n2n1	65%
Cc1ccc(Cc2c(C)nc3nc(SCC(=O)NCC4CCN(C(=O)CSc5nc6nc(C)c(Cc7ccc(C)cc7)c(C)n6n5)CC4)nn3c2C)cc1	89%
Cc1ccc(Cc2c(C)nc3nc(SCC(=O)NCCc4ccccc4)nn3c2C)cc1	40% (inactive)
Cc1ccc(Cc2c(C)nc3nc(SCC(=O)NCCN(C)C)nn3c2C)cc1	< 50% (inactive)
CC(=O)N1CCN(CCNC(=O)CSc2nc3nc(C)c(Cc4ccc(C)cc4)c(C)n3n2)CC1	< 50% (inactive)
Cc1ccc(Cc2c(C)nc3nc(SCC(=O)N4CCN(Cc5ccc(Cl)cc5)CC4)nn3c2C)cc1	44% (inactive)
Cc1nc2nc(SCC(=O)N(C)CCN3CCOCC3)nn2c(C)c1Cc1ccc(Br)cc1	12% (inactive)
Cc1ccc(Cc2c(C)nc3nc(SCC(=O)NCCN4CCN(S(C)(=O)=O)CC4)nn3c2C)cc1	< 50% (inactive)
Cc1ccc(Cc2c(C)nc3nc(SCC(=O)N[C@H]4CCCN(C(=O)CSc5nc6nc(C)c(Cc7ccc(C)cc7)c(C)n6n5)C4)nn3c2C)cc1	85%
Cc1ccc(Cc2c(C)nc3nc(SCC(=O)NCCC4=CCCCC4)nn3c2C)cc1	22% (inactive)
Cc1ccc(Cc2c(C)nc3nc(SCC(=O)NCCN4CCCCCC4)nn3c2C)cc1	97% and 82%

Structure (SMILES)	inhibition
Cc1ccc(Cc2c(C)nc3nc(SCC(=O)NCCN4CCN(C(=O)OC(C)(C)C)CC4)nn3c2C)cc1	51%
Cc1ccc(Cc2c(C)nc3nc(SCC(=O)Nc4ccccc4NC(=O)CSc4nc5nc(C)c(Cc6ccc(C)cc6)c(C)n5n4)nn3c2C)cc1	80%
Cc1ccc(Cc2c(C)nc3nc(SCC(=O)NCCCN4CCCCCC4)nn3c2C)cc1	16% (inactive)
C#CCN1CCN(CCNC(=O)CSc2nc3nc(C)c(Cc4ccc(C)cc4)c(C)n3n2)CC1	< 50% (inactive)
Cc1ccc(Cc2c(C)nc3nc(SCC(=O)N(C)C)nn3c2C)cc1	51%
Cc1ccc(Cc2c(C)nc3nc(SCC(=O)NCC[N+]4(C)CCOCC4)nn3c2C)cc1	46% (inactive)
Cc1ccc(Cc2c(C)nc3nc(SCC(=O)N4CCN(C)CC4)nn3c2C)cc1	37% (inactive)
Cc1ccc(Cc2c(C)nc3nc(SCC(=O)N4C[C@@H]5C[C@H]4CN5C(=O)CSc4nc5nc(C)c(Cc6ccc(C)cc6)c(C)n5n4)nn3c2C)cc1	67%
CCCNC(=O)CSc1nc2nc(C)c(Cc3ccc(C)cc3)c(C)n2n1	38% (inactive)
Cc1ccc(Cc2c(C)nc3nc(SCC(=O)NCCC(C)C)nn3c2C)cc1	43% (inactive)
Cc1nc2nc(SCC(=O)NCCC3=CCCCC3)nn2c(C)c1Cc1ccc(Cl)cc1	30% (inactive)
Cc1ccc(Cc2c(C)nc3nc(SCC(=O)NC4CCN(C(=O)CSc5nc6nc(C)c(Cc7ccc(C)cc7)c(C)n6n5)CC4)nn3c2C)cc1	80%
Cc1ccc(Cc2c(C)nc3nc(SCc4ccc(Cl)cc4)nn3c2C)cc1	52%
Cc1ccc(Cc2c(C)nc3nc(SCC(=O)N4CCN(CCc5ccccc5)CC4)nn3c2C)cc1	41% (inactive)
Cc1ccc(Cc2c(C)nc3nc(SCC(=O)NCCCCNC(=O)CSc4nc5nc(C)c(Cc6ccc(C)cc6)c(C)n5n4)nn3c2C)cc1	88%
CCCNC(=O)CSc1nc2nc(C)c(Cc3cccc(C)c3)c(C)n2n1	33% (inactive)
Cc1ccc(Cc2c(C)nc3nc(SCC(=O)N4CCSCC4)nn3c2C)cc1	63%
Cc1ccc(Cc2c(C)nc3nc(SCC(=O)NCCN4CCSCC4)nn3c2C)cc1	79%
Cc1ccc(Cc2c(C)nc3nc(SCC(=O)N4CCN(Cc5ccc(C)cc5)CC4)nn3c2C)cc1	14% (inactive)
Cc1ccc(Cc2c(C)nc3nc(SCC(=O)N4CCCC4)nn3c2C)cc1	87%
Cc1ccc(Cc2c(C)nc3nc(SCC(=O)NCCN4CCN(C(=O)c5ccccc5)CC4)nn3c2C)cc1	< 50% (inactive)
Cc1ccc(Cc2c(C)nc3nc(SCC(=O)NC4CCCC(NC(=O)CSc5nc6nc(C)c(Cc7ccc(C)cc7)c(C)n6n5)C4)nn3c2C)cc1 (stereo not drawn)	98%
Cc1ccc(Cc2c(C)nc3nc(SCC(=O)NCCN4CCCN(C(=O)c5ccccc5)CC4)nn3c2C)cc1	< 50% (inactive)
Cc1ccc(Cc2c(CCc3ccccc3)nc3nc(SC(Cc4ccccc4)C(=O)NCCN4CCOCC4)nn3c2C)cc1 (stereo not drawn)	85%
Cc1ccc(Cc2c(C)nc3nc(SCC(=O)NCCCNC(=O)CSc4nc5nc(C)c(Cc6ccc(C)cc6)c(C)n5n4)nn3c2C)cc1	96%
Cc1ccc(Cc2c(C)nc3nc(SCC(=O)NCCN4CCN(S(=O)(=O)c5ccccc5)CC4)nn3c2C)cc1	62%
